Compound activity: PubChem BioAssay, several laboratories
NR2E3 ag-1 – NR2E3 agonists in two-hybrid cells, primary screen, cell-based, luminescence, CHO-S, Gal4-NCOR/VP16-NR2E3. hit rate 0.35% among 360,000. luciferase. inhibition of corepressor binding, % at 3.98 µM. Photoreceptor-specific nuclear receptor (Homo sapiens), Q9Y5X4;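 active = inhibition above the mean of all tested compounds plus 3 SD, cut at about 70% in these data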;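 note: 0% = DMSO with NR2E3 transfected cells and 100% = cells lacking NR2E3 construct; higher means lower luciferase signal from less NR2E3 corepressor binding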
Target sequence (Q9Y5X4 whole entry, looked up, the tested form may be a part): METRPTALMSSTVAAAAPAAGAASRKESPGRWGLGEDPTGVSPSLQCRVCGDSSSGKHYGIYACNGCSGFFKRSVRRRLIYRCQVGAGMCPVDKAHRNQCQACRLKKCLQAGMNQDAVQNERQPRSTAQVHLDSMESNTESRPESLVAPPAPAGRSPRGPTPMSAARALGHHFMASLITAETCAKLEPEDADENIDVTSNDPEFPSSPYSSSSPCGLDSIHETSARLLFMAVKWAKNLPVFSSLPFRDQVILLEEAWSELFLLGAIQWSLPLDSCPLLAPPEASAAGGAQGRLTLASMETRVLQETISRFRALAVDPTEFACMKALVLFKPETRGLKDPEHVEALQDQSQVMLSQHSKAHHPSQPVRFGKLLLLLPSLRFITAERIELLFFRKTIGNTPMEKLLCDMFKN
MsrA inhibitor – bovine MsrA enzyme inhibitors, primary screen, biochemical, absorbance, HTS | inhibition, % at 15.5 µM | purified bovine MsrA, absorbance read-out | hit rate 0.75% among 360,000 | Methionine sulfoxide reductase A (Bos taurus) | AID 651718, 2012; in the data active = inhibition above about 4.5%;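 note: 0% = vehicle wells with enzyme and 100% = reference inhibitor wells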
MsrA act – bovine MsrA enzyme activators, primary screen, biochemical, absorbance, HTS. Methionine sulfoxide reductase A (Bos taurus). purified bovine MsrA, absorbance read-out. activation, % at 10.6 µM. hit rate 0.3% among 360,000; in the data active = activation above about 7.5%;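 note: 0% = vehicle and 100% = reference activator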
GalR3 antagonist – GalR3 antagonists in HEK293 cells, primary screen, cell-based, fluorescence readout | HEK293 GalR3-CNG cAMP membrane potential fluorescence; galR3 body fused to GalR1 C-terminus | inhibition, % at 3 µM | hit rate 0.44% among 360,000 | AID 651719, 2012;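 active = inhibition above the screen-wide average plus 3 SD, cut at about 13% in these data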;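 note: forskolin and galanin both at EC90 stimulate the cells; cAMP rise reported by CNG channel membrane potential dye signal; 0% = forskolin plus galanin with DMSO and 100% = forskolin alone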
NadD block – inhibitors of S. aureus NadD, primary screen, biochemical, colorimetric, uHTS; Nicotinate-nucleotide adenylyltransferase NadD (Staphylococcus aureus N315); purified NadD enzyme, colorimetric absorbance read-out; inhibition, % at 20 µM; hit rate 0.78% among 360,000; AID 602399, 2012; in the data active = inhibition above about 26%
NR2E3 ag-2 – inhibitors of NR2E3-RetCOR corepressor binding, primary screen, NR2E3 agonist project, biochemical, TR-FRET, GST-NR2E3, biotin-RetCOR; Photoreceptor-specific nuclear receptor (Homo sapiens), Q9Y5X4; 1536-well; inhibition of corepressor binding, % at 4.78 µM; hit rate 0.12% among 320,000;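 active = percent inhibition above the cutoff of mean plus 3 SD of all tested compounds, set per screening campaign, cut at about 20% in these data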;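 note: 0% = DMSO wells and 100% = biotin wells as full block of FRET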
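Test system – NR2E3–RetCOR corepressor complex · Quantity – NR2E3 fusion 1.35 nM · Buffer or medium – Tris pH 7.5 · Incubation – Compound–protein incubation for 5 h at 4 °C · Technique – TR-FRET, Eu(K)-anti-GST donor, streptavidin-D2 acceptor, ex 340, em 617/671 nm · Evaluation – percent inhibition of 671/617 nm emission ratio versus biotin and DMSO controls · Plate – 1536-well format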
NadD conf – inhibitors of S. aureus NadD, confirmation, biochemical, colorimetric, single concentration; shares compounds with NadD block; AID 624309, 2012; purified S. aureus NadD, colorimetric enzyme assay; inhibition, % at 20 µM; hit rate 13% among 2,000; in the data active = inhibition mostly above about 42%, no sharp cut-off; inactive = mostly below about 42%
The depositor's hits bear a star; ! = not active in a repeat. Most compounds without a hit are left out; they make up all but 2.5% or so of the library.

CCN(CC)S(=O)(=O)c1ccc(NC(=O)c2ccccc2N(C)S(C)(=O)=O)cc1 was read as NR2E3 ag-1 2.9, MsrA inhibitor -0.2, MsrA act -3.5, GalR3 antagonist -3.0, NadD block 2.5 and NR2E3 ag-2 -2.6.
`COc1ccc(C(=O)Nc2ccc(CN3CCCCC3)cc2)cc1` gave NR2E3 ag-1 -14.7, MsrA inhibitor 0.9, MsrA act -3.1, GalR3 antagonist -5.5, NadD block -0.1 and NR2E3 ag-2 5.3.
COCCNC(=O)C1(C)CCN(C(=O)c2cc(C)n(C(C)(C)C)n2)C1 (stereo unspecified) was read as NR2E3 ag-1 10.6, MsrA inhibitor 0.2, MsrA act -1.9, GalR3 antagonist -3.0 and NadD block 3.5.
For COc1cc(/C=C2\SC(=O)N(CC(=O)Nc3cccc(C)c3)C2=O)cc([N+](=O)[O-])c1O the results were NR2E3 ag-1 1.2, MsrA inhibitor 1.7, MsrA act -5.2, GalR3 antagonist 0.0, NadD block 40.8* and NadD conf 6.0.
Screening COc1ccc(Cn2c(C)nc3c(c2=O)c2nc4ccccc4nc2n3Cc2ccco2)cc1 returned NR2E3 ag-1 -20.8, MsrA inhibitor 3.7, MsrA act -2.1, GalR3 antagonist -2.1, NadD block 38.0* and NadD conf 18.1.
CCOC(=O)CSC1=C(C#N)C(c2ccccc2OCC)C(C#N)C(=O)N1 (stereo unspecified) was read as NR2E3 ag-1 -11.2, MsrA inhibitor 1.6, MsrA act -7.9, GalR3 antagonist 0.7, NadD block -2.9 and NR2E3 ag-2 8.3.
`Oc1ccc(/C=C/c2ccc3cccc(O)c3n2)cc1Br` gave NR2E3 ag-1 -72.6, MsrA inhibitor 0.6, MsrA act -1.6, GalR3 antagonist -6.1, NadD block 14.6 and NR2E3 ag-2 -2.8.
`COc1ccc([N+](=O)[O-])cc1NC(=O)CC1SC(=Nc2cccc(C)c2C)N(/N=C/c2cccc(OC)c2OC)C1=O` (stereo unspecified) gave NR2E3 ag-1 -23.3, MsrA inhibitor 1.7, MsrA act -2.9, GalR3 antagonist -5.5, NadD block 35.1*!, NR2E3 ag-2 4.2 and NadD conf 20.4.
CCCCN(C(=O)CN1C(=O)C2CCCCC2C1=O)c1c(N)n(CCC)c(=O)[nH]c1=O (stereo unspecified) was read as NR2E3 ag-1 13.4, MsrA inhibitor -0.8, MsrA act -2.2, GalR3 antagonist -4.9, NadD block 4.1 and NR2E3 ag-2 2.2.
Screening O=c1[nH]c2ccc(Cl)cc2c(-c2ccccc2)c1SC(=S)N1CCCCC1 returned NR2E3 ag-1 -21.0, MsrA inhibitor 0.7, MsrA act -1.3, GalR3 antagonist 2.5, NadD block 37.1*, NR2E3 ag-2 2.1 and NadD conf 6.6.
Screening Oc1ccc(C[C@H]2CNC(=S)N2C[C@H]2CCCN2C[C@H](Cc2ccccc2)N2C[C@H](Cc3ccc(O)cc3)N(CC3CCCCCC3)C2=S)cc1 returned NR2E3 ag-1 13.1, MsrA inhibitor -0.5, MsrA act -3.3, GalR3 antagonist -4.8, NadD block 43.1* and NadD conf 13.6.
For Oc1ccc(C[C@H]2CN([C@@H](Cc3cccc(O)c3)CN3CCC[C@@H]3CN3C(=S)NC[C@@H]3Cc3ccccc3)C(=S)N2CC2CCCCC2)cc1 the results were NR2E3 ag-1 33.2, MsrA inhibitor 0.6, MsrA act -3.1, GalR3 antagonist -5.2, NadD block 43.6* and NadD conf 32.8.
For CCc1ccc(NS(=O)(=O)c2ccc(OC)c(C)c2)cc1 the results were NR2E3 ag-1 6.6, MsrA inhibitor 2.2, MsrA act -4.0, GalR3 antagonist -8.2, NadD block 13.7 and NR2E3 ag-2 0.9.
Screening O=C(CSc1nnc2c3ccccc3c3ccccc3c2n1)Nc1ccccc1F returned NR2E3 ag-1 3.5, MsrA inhibitor 2.2, MsrA act -6.7, GalR3 antagonist 0.9, NadD block 41.7*, NR2E3 ag-2 -9.2 and NadD conf 3.1.
